In PubChem BioAssay AID602222 (Southern Research Specialized Biocontainment Screening …, 2012):
Active and inactive are the calls of the source.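 How the source made its calls: active means inhibition of 30% or more at any tested concentration; inactive means the rest.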

Molecular target: M18 aspartyl aminopeptidase (Plasmodium falciparum 3D7)
Experiment: PfM18AAP aminopeptidase inhibitors, dose response, biochemical, QFRET, H-Glu-NHMec substrate, set 1 (AID 602222)
Settings: recombinant PfM18AAP, H-Glu-NHMec fluorogenic substrate cleavage
In short: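 Control set: Full reaction and no-enzyme wells | Material: PFM18AAP, purified recombinant M18 aspartyl aminopeptidase of Plasmodium falciparum | Input: Enzyme 5 µg/mL final | Reagent: H-Glu-NHMec substrate, 0.1 mM final | Compound: 10 concentrations, 1:2 steps, top 100 µM | Technique: Fluorescence of liberated NHMec leaving group | Replicates: Triplicate | Schedule: 90 min reaction at room temperature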

SMILES | IC50 [µM]
Oc1ccc(-c2csc(Nc3ncccn3)n2)cc1O | 6.43
CN1CCN(c2nc(-c3ccc(O)c(O)c3)cs2)CC1 | 9.37
Oc1ccc(CCNc2ccnc3ccccc23)cc1O | 7.33
CN1CCN(CCCc2ccc(O)c(O)c2)CC1 | 13.3
Oc1ccc(-c2csc(NC3CCCC3)n2)cc1O | 13.1
CN1CCN(CCc2ccc(O)c(O)c2)CC1 | 27.1
CCc1ccc(NC(=O)Cc2nc(-c3ccc(O)c(O)c3)cs2)cc1 | 16.6
Oc1ccc(CCNc2c3ccccc3nc3ccccc23)cc1O | 4.3

Same assay, conditions: recombinant PfM18AAP, H-Glu-NHMec fluorogenic substrate cleavage; at 100 µM (top of the series)

SMILES | inhibition
COc1ccc(CCNC(c2ccccc2)c2ccccc2)cc1OC | inactive
COc1ccc(CCCN2CCN(C)CC2)cc1OC | inactive
